pIC50: −log10 of the molar value.
Tests used:
[1] = Cytotoxicity against human SMMC-7221 cells assessed as reduction in cell viability after 48 hrs by MTS assay; type: functional, cell-based; settings: SMMC-7221, 48 h
Summary of the method: (§1)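 Cells (5 × 10^3 per well) were plated 12 h before treatment, then exposed continuously to compound for 48 h. MTS was added, with 1–4 h incubation at 37 °C and OD read at 490 nm. IC50 is the concentration cutting OD by 50% versus untreated cells, taken from dose–response curves. Values are the mean of three independent determinations.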

A549 = experiment: Cytotoxicity against human A549 cells assessed as reduction in cell viability after 48 hrs by MTS assay; type: functional, cell-based; settings: A549, 48 h; summary of the method: as §1
MCF7 [2] = experiment: Cytotoxicity against human MCF7 cells assessed as reduction in cell viability after 48 hrs by MTS assay; type: functional, cell-based; settings: MCF7, 48 h; summary of the method: as §1
SW480 = experiment: Cytotoxicity against human SW480 cells assessed as reduction in cell viability after 48 hrs by MTS assay; type: functional, cell-based; settings: SW480, 48 h; summary of the method: as §1
MCF7 [3] = experiment: Potency index, ratio of cisplatin IC50 to compound IC50 for cytotoxicity against human MCF7 cells by MTS assay; type: functional

In the case of `COc1ccc(C(=O)C[n+]2cn(CCCN3C[C@@H]4Cc5ccc(Br)cc5[C@@H]4c4cccc(OC)c43)c3cc(C)c(C)cc32)cc1.[Br-]`, the pIC50 [1] was 6.05, the pIC50 (A549) was 5.82 and the pIC50 (MCF7 [2]) was 6.46. The pIC50 (SW480) was 5.85 and the “Ratio IC50” value (MCF7 [3]) was 56.
`COc1cc2c(cc1OC)[C@@H]1c3cccc(OC)c3N(CCCn3c[n+](CC(=O)c4ccc5ccccc5c4)c4cc(C)c(C)cc43)C[C@@H]1C2` showed a pIC50 [1] of 5.77, a pIC50 (A549) of 5.31 and a pIC50 (MCF7 [2]) of 5.95. For the same compound, the pIC50 (SW480) was 5.86.
For `COc1cc2c(cc1OC)[C@@H]1c3cccc(OC)c3N(CCCn3c(C)[n+](Cc4ccc5ccccc5c4)c4ccccc43)C[C@@H]1C2`, the pIC50 [1] was 5.95, the pIC50 (A549) was 5.82 and the pIC50 (MCF7 [2]) was 5.97. The pIC50 (SW480) was 5.82.
For `COc1cccc2c1N(C(=O)CCn1c[n+](Cc3ccc4ccccc4c3)c3cc(C)c(C)cc31)C[C@@H]1Cc3ccccc3[C@H]21`, the pIC50 [1] was 5.99, the pIC50 (A549) was 5.59 and the pIC50 (MCF7 [2]) was 6.03. For the same compound, the pIC50 (SW480) was 6.01.
`COc1cc2c(cc1OC)[C@@H]1c3cccc(OC)c3N(CCCn3c(C)[n+](CC(=O)c4ccc5ccccc5c4)c4ccccc43)C[C@@H]1C2` gave a pIC50 [1] of 5.26, a pIC50 (A549) of 5.08 and a pIC50 (MCF7 [2]) of 5.67. For the same compound, the pIC50 (SW480) was 5.69.

From ChEMBL document CHEMBL4373640, “Synthesis and antitumor activity of aza-brazilan derivatives containing imidazolium salt pharmacophores” (Medchemcomm, 2019)
